Assay results: ChEMBL document CHEMBL1153925, “Synthesis, characterization and biological activity of ring-substituted 6-benzylamino-9-tetrahydropyran-2-yl and 9-tetrahydrofuran-2-ylpurine derivatives” (Bioorg Med Chem, 2009)

Columns and labels:
K562 = assay: Cytotoxicity against human K562 cells after 72 hrs by Calcein AM assay; type: ADME, cell-based; details: K562, 72 h
MCF7 = assay: Cytotoxicity against human MCF7 cells after 72 hrs by Calcein AM assay; type: ADME, cell-based; details: MCF7, 72 h
Nicotiana tabacum [1] = assay: Cytokinin activity in tobacco callus assessed as stimulation of callus growth at 100 uM relative to 6-benzylaminopurine; type: functional
In short: (§1)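 Compounds dissolved in DMSO, diluted with water to 5 × 10^-2 M stock, then diluted in medium to 10^-8 to 10^-4 M. Final DMSO ≤0.2%; solvent control 0.2% DMSO. Readout was cytokinin-dependent tobacco callus growth. Activity is expressed relative to 10^-6 M BAP (=100%) at each compound's optimal concentration. Five replicates per concentration; whole test run at least twice.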

BJ = assay: Cytotoxicity against human BJ cells after 72 hrs by MTT assay; type: ADME, cell-based
Amaranthus = assay: Cytokinin activity in cotyledons assessed as dark induction of betacyanin synthesis at 100 uM relative to 6-benzylaminopurine; type: functional
Nicotiana tabacum [2] = assay: Cytokinin activity in tobacco callus assessed as stimulation of callus growth at 10 uM relative to 6-benzylaminopurine; type: functional; in short: as §1
Triticum aestivum = assay: Cytokinin activity in wheat leaf assessed as stimulation of retention of chlorophyll in excised leaves at 0.1 mM relative to 6-benzylaminopurine; type: functional
Nicotiana tabacum [3] = assay: Cytokinin activity in tobacco callus assessed as stimulation of callus growth at 1 uM relative to 6-benzylaminopurine; type: functional

SMILES | IC50 (K562) [µM] | IC50 (MCF7) [µM] | Activity (Nicotiana tabacum [1]) [%] | IC50 (BJ) [µM] | Activity (Amaranthus) [%] | Activity (Nicotiana tabacum [2]) [%] | Activity (Triticum aestivum) [%] | Activity (Nicotiana tabacum [3]) [%]
Oc1cccc(CNc2ncnc3c2ncn3C2CCCCO2)c1O (stereo not drawn) | 92 | > 100 | 3.2 | 63.3 | 8 | – | – | –
Oc1cc(O)cc(CNc2ncnc3c2ncn3C2CCCCO2)c1 (stereo not drawn) | > 100 | > 100 | – | > 100 | 33 | 36 | 15 | –
COc1cc(CNc2ncnc3c2ncn3C2CCCCO2)cc(OC)c1OC (stereo not drawn) | > 100 | > 100 | 17 | > 100 | 19 | – | 7 | –
c1ccc(CNc2ncnc3c2ncn3C2CCCO2)cc1 (stereo not drawn) | > 100 | > 100 | – | > 100 | 109 | – | 107 | 95
Oc1ccc(CNc2ncnc3c2ncn3C2CCCO2)cc1 (stereo not drawn) | > 100 | > 100 | – | > 100 | 10 | 19 | 8 | –
COc1ccccc1CNc1ncnc2c1ncn2C1CCCO1 (stereo not drawn) | > 100 | > 100 | – | > 100 | 107 | 91 | 72 | –
COc1cccc(CNc2ncnc3c2ncn3C2CCCO2)c1 (stereo not drawn) | > 100 | > 100 | – | > 100 | 123 | – | 82 | 96
COc1ccc(CNc2ncnc3c2ncn3C2CCCO2)cc1 (stereo not drawn) | > 100 | > 100 | – | > 100 | 25 | – | 16 | 7
COc1ccc(CNc2ncnc3c2ncn3C2CCCO2)cc1OC (stereo not drawn) | > 100 | > 100 | – | > 100 | 5 | – | 7 | 3
COc1cc(CNc2ncnc3c2ncn3C2CCCCO2)ccc1O (stereo not drawn) | > 100 | > 100 | 8.7 | > 100 | 26 | – | 7 | –
COc1cc(OC)c(CNc2ncnc3c2ncn3C2CCCCO2)c(OC)c1 (stereo not drawn) | > 50 | > 50 | 2 | > 50 | 14 | – | 3 | –
COc1ccc(CNc2ncnc3c2ncn3C2CCCCO2)cc1OC (stereo not drawn) | > 100 | > 100 | – | > 100 | 8 | – | 8 | –
COc1ccc(CNc2ncnc3c2ncn3C2CCCCO2)c(OC)c1OC (stereo not drawn) | > 37.5 | > 37.5 | – | > 37.5 | 4 | – | 7 | –
Oc1ccccc1CNc1ncnc2c1ncn2C1CCCO1 (stereo not drawn) | > 100 | > 100 | 58 | > 100 | 41 | – | 25 | –
Oc1ccccc1CNc1ncnc2c1ncn2C1CCCCO1 (stereo not drawn) | > 100 | > 100 | – | > 100 | 46 | 37 | 31 | –
COc1ccc(CNc2ncnc3c2ncn3C2CCCCO2)cc1 (stereo not drawn) | > 100 | > 100 | – | > 100 | 18 | – | – | 10
COc1ccc(CNc2ncnc3c2ncn3C2CCCO2)c(OC)c1 (stereo not drawn) | > 100 | > 100 | – | > 100 | 14 | – | 18 | 3
